# Yeast lifespan up: compounds extending yeast replicative lifespan, primary screen, S. cerevisiae, OD615 | 0.68% of 130,000 active | S. cerevisiae growth with nicotinamide; deaD strain in restrictive glucose medium | inhibition of the nicotinamide effect, % at 10 µM;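 active means inhibition above a set limit, placed 3 SD over the median of all compounds, cut at about 26% in these data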;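 further: 0% = nicotinamide-treated wells and 100% = cells grown without nicotinamide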
#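 Test system: DeaD-strain S. cerevisiae / Buffer or medium: restrictive glucose medium / Also added: nicotinamide 1.5 mM / Doses: one concentration, 10 µM, DMSO 0.25% / Schedule: 48 h at 30 °C / Signal: OD615 measurement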
# INS promoter inh: inhibitors of insulin promoter-driven GFP, primary screen, imaging, TRM-6 cells, eGFP reporter, cell count | reporter expression induced with tamoxifen | inhibition, % at 2 µM | 0.9% of 130,000 active | AID 1273, 2008;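 active means inhibition above the mean plus 3 SD, with well images judged a real hit on visual review, cut at about 60% in these data, passing the limit was not always enough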
# Yeast growth inh: growth inhibitors of yeast BB579 in restrictive medium, primary screen, yeast lifespan-shortening project, S. cerevisiae | OD615, 48 h | inhibition, % at 10 µM | 0.51% of 140,000 active;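 active means inhibition above a set limit, 3 SD over the mean compound inhibition, cut at about 44% in these data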
#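 Test system: DeaD yeast strain BB579 / Buffer or medium: restrictive glucose-based CSMM-D medium / Doses: single 10 µM dose / Schedule: 4 h cell preincubation, 48 h compound exposure, 30 °C humidified / Technique: culture absorbance at 615 nm / Controls: amphotericin B positive control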
# Ins promoter up: insulin promoter activators in MIN6 cells, imaging, high-content screening, mouse beta cells; MIN6 insulin promoter-GFP reporter; stronger effect = higher value; z-score at 5 µM; 0.3% of 190,000 active; AID 1625, 2009;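 active means z-score above 3 at 5 µM with at least 500 cells counted in the well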
# RAM inhibit: inhibitors of the yeast RAM network, primary screen, dse1pr::URA3 reporter, 5-FOA selection; inhibition, % at 50 µM; S. cerevisiae dse1pr::URA3 reporter, 5-FOA growth OD615, 2 d; analog-sensitive cbk1-as2 kinase mutant strain; 1.8% of 190,000 active;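 active means inhibition above a set limit, 3 SD over mean compound inhibition, cut at about 8.4% in these data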;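 further: 0% = DMSO-only wells with no growth and 100% = 10 µM 1-NA-PP1 full growth; inhibition rescues growth on 5-FOA so higher OD means more RAM inhibition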
# Active calls of the source: *; · = not tested or not shown. A selection: hits, their analogues and other compounds. The true share with any hit is near 3.1%.
SMILES,Yeast lifespan up,INS promoter inh,Yeast growth inh,Ins promoter up,RAM inhibit
CCOC(=O)c1c(-c2cccs2)csc1NC(=O)CSc1ncn[nH]1,0,47,-61,-0.01,9.4*
O=C(Nc1ccc(N2CCCCC2)cc1)c1cccnc1,-7,10,-20,3.4*,2
O=C(N/N=C/c1sc(N2CCOCC2)nc1-c1ccccc1)c1ccccc1Cl,·,12,·,1.1,6
COC(=O)c1ccccc1NC(=O)CSc1nnc(-c2ccc(OC)cc2)n1C,·,-69,-6,-0.19,3
O=C(OCC#CCSc1nc2ccccc2o1)c1cc2ccccc2o1,·,56,-48,0.43,10*
CCc1ccc2nc3sc(C(=O)N4CCc5ccccc54)c(N)c3cc2c1,-3,·,-6,4.9*,4
COc1ccc(N=Nc2nc(-c3ccccc3)c(-c3ccccc3)[nH]2)cc1,-2,-10,-27,·,11*
CCOC(=O)c1nn(-c2ccccc2)c2nnc(Cc3ccccc3)c(=O)n12,32*,8,-13,0.21,1
O=C(Cn1c(=O)oc2ccccc21)c1ccccc1,-6,73*,-39,1.2,0
CCc1cccc(C)c1NC(=S)NCc1cccn1C,5,0,-17,-0.23,1
COc1ccc(C(=O)Cn2c(NCCO)nc3ccccc32)cc1OC,·,87*,-12,·,1
COc1ccc(/C=N/Nc2nccnc2Cl)c(OC)c1,·,·,·,0.49,1
NC(=O)c1cc(C(=O)c2ccc(Cl)cc2Cl)c[nH]1,·,·,·,-0.26,-1
COc1cc(Sc2ccc(C)cc2)c(OC)cc1N,-12,23,-23,-0.2,11*
Cc1ccc(S(=O)(=O)NNC(=O)c2cc(C)cs2)cc1,·,·,·,0.16,·
O=C(Oc1ccc(-c2nnco2)cc1)N(c1ccccc1)c1ccccc1,-8,-68,-35,-0.54,4
CCCCC(=O)Nc1ccc(NC(=O)c2ccc([N+](=O)[O-])cc2)cc1OC,5,0,-37,-0.1,9.1*
O=C(O)CSc1nc(-c2ccccc2)nc2c1oc1ccccc12,-9,-50,-33,0.56,9.8*
Cc1ccc(C(=O)N2CCN(C(=O)c3ccco3)CC2)cc1NC(=O)c1ccco1,·,-5,·,0.62,1
COc1ccc(C(=O)O)cc1S(=O)(=O)Nc1cccc(C(F)(F)F)c1,-15,35,-16,-0.77,2
C#Cc1ccc([C@H]2C=C(C(=O)O)O[C@@H](OCc3ccc(CO)cc3)C2)cc1,·,·,·,-0.2,3
CCOc1ccc(N=Cc2c(O)c3ccccc3oc2=O)cc1,88*,0,-39,0.03,2
CSCCC(NS(=O)(=O)c1ccc(Cl)cc1)C(=O)OCC(=O)NC1CC1 (configuration not stated),-4,3,-26,-1.2,-1
Fc1ccc(NC(=S)Nc2ccccc2N2CCOCC2)cc1Cl,·,·,·,-1.1,1
COc1cccc(N(C(=O)CCl)C(C(=O)NCCc2ccccc2)c2cccs2)c1 (configuration not stated),5,-163,-32,·,9.2*
SMILES,Yeast lifespan up,INS promoter inh,Yeast growth inh,Ins promoter up,RAM inhibit
Cc1ccc(S(=O)(=O)N2CCCC2C(=O)OCc2ccccc2)cc1 (configuration not stated),8,11,-10,-0.43,9.4*
CCN(CC)c1ccc(/C=N/NC(=S)NCc2ccco2)cc1,-4,100*,2,-0.18,0
COc1ccccc1OCc1nnc(SCC(=O)c2cc(Cl)ccc2OC)o1,-36,26,-70,·,9.5*
Cc1ccc(NC(=O)COC(=O)CNC(=O)c2ccc(Br)cc2)c(C)c1,11,-53,-21,1.1,5
CNC(=O)COC(=O)c1cc(=O)[nH]c2ccccc12,54*,26,8,-0.15,0
CC(C)CC(=O)Nc1cccc(-c2csc(-c3ccccc3)n2)c1,-14,-19,-56,0.88,10*
Cc1cc(S(=O)(=O)N(Cc2ccccc2)Cc2ccc(N(C)C)cc2)ccc1-n1cnnn1,-4,11,-43,-0.99,0
CCN(C(=O)CSc1nc2ccccc2c(=O)n1C(C)COC)C1CCS(=O)(=O)C1 (configuration not stated),·,·,·,0.37,1
CCC(=O)n1nc(-c2ccccc2)nc1NCc1ccccc1,-6,86*,-31,0.75,2
Nc1ccc(O)cc1C(=O)OCC(=O)c1ccc(C2CCCCC2)cc1,8,-21,-44,-0.52,10*
CC(=O)Nc1ccc(S(=O)(=O)NC(CC(=O)NCCCN2CCOCC2)C(C)C)cc1 (configuration not stated),-13,·,-27,·,1
Nc1cccnc1Sc1cc(Cl)cc(Cl)c1,-8,90*,-26,0.34,1
C[C@@H](C(=O)NCc1ccccc1)[C@@H]1C[C@@]1(C)[C@@H](NC(=O)OCc1ccccc1)c1ccccc1,6,23,3,0.62,7
O=C(NC(Cc1c[nH]c2ccccc12)C(=O)OCC(=O)c1cccc2ccccc12)c1cccs1 (configuration not stated),0,·,-28,-0.04,6
O=C(N/N=C/c1cccc(Cl)c1)c1c(O)c2c([nH]c1=O)CCCC2,·,·,·,0.12,·
Cc1[nH]oc(=O)c1N=Nc1c(Cl)cccc1Cl,37*,23,2,0.03,-1
CN1CCN(c2nc(-c3ccco3)cc(C(F)(F)F)n2)CC1,-4,-262,25,·,-1
O=c1c2ccccc2c(C=Nc2cccc(S(=O)(=O)NCc3ccco3)c2)c(O)n1-c1ccc(Cl)cn1,2,·,-36,0.08,8.6*
Cc1cc(=O)oc2cc(OCC(=O)OCC(=O)Nc3ccccc3C(C)C)ccc12,-2,60*,-51,-0.48,1
COc1ccc(C2=NOC(C(=O)Nc3cc(Br)ccc3O)C2)cc1OC (configuration not stated),-6,74*,-28,0.68,2
Cc1cc(S(=O)(=O)Nc2c(C)nn(C)c2C)c(Cl)cc1Cl,·,·,·,-0.35,·
C=C(CCC(=O)c1ccccc1)C(=O)c1ccccc1,31*,·,-29,·,-2
CCCC(=O)N1CCN(c2ccc([N+](=O)[O-])cc2Cl)CC1,-6,21,-23,-0.24,0
CCc1ccccc1NC(=O)c1ccc(NS(C)(=O)=O)cc1,·,·,·,0.86,0
Nc1n[nH]c(N)c1N=Nc1ccc(Cl)cc1Cl,-8,50,-41,-0.09,0
N#CC1=C(N)NC(SCC(=O)c2ccccc2)=C(C#N)C12CCCC2,2,-61,-29,-0.07,11*
C=CCN1C(=O)/C(=C\c2ccc(Cl)cc2)N=C1SCC(=O)NC1CCCCC1,-1,5,-34,·,1
Cc1ccc(Nc2c(-c3ccc(N4CCOCC4)cc3)nc3ncccn23)c(C)c1,4,76*,0,-1.3,0
CS(=O)(=O)c1ccc(C(=O)OCc2nnc(-c3ccc(Cl)cc3)o2)cc1[N+](=O)[O-],·,46,·,-0.38,3
CCOC(=O)C1CSc2[nH]c(=O)sc2C1c1ccccc1 (configuration not stated),21,19,-22,-1.7,3
